The source of these data is ChEMBL document CHEMBL3526007, “The inactivation of human CYP2E1 by phenethyl isothiocyanate, a naturally occurring chemopreventive agent, and its oxidative bioactivation” (Drug Metab Dispos, 2013).

Common to all, as to assay type: ADME
One series concerns Liver microsome. As to the kind of experiment: Drug level in human liver microsomes treated with 50 uM phenethylisothiocyanate after 30 mins by ESI LC-MS/MS method. The note with it: 0.5 h. The gist of the method: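 Human liver microsomes (0.5 mg protein/ml) in 50 mM potassium phosphate pH 7.4, preincubated 5 min with 2 mM GSH. PEITC added to a final 50 µM with NADPH at a final 1.2 mM, then incubated 30 min at 37°C. Controls lacked NADPH. GSH conjugate recovered by C18 solid-phase extraction and analysed by positive-ion LC-MS/MS.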
A general note: Microsomes from liver hold many membrane-bound enzymes, among them those of drug oxidation.

Series [1] deals with T1, Cytochrome P450 2E1 (Homo sapiens, UniProt P05181). As to the kind of experiment: Drug level assessed as human CYP2E1-mediated compound formation using 50 uM phenethylisothiocyanate in presence of reductase and NADPH after 30 mins by LC-MS/MS method. The note with it: recombinant enzyme, 0.5 h. The gist of the method:
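Recombinant human CYP2E1 (1 µM) with reductase (1 µM) reconstituted in DLPC (100 µg/ml), preincubated with 2 mM GSH. PEITC added to a final 50 µM with NADPH at a final 1.2 mM, then incubated 30 min at 30°C. Controls lacked NADPH. Metabolites and GSH conjugates recovered by C18 solid-phase extraction and analysed by positive-ion ESI LC-MS/MS.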

Series [2] concerns the target T1, Cytochrome P450 2E1. As to the kind of experiment: Retention time assessed as human CYP2E1-mediated compound formation using 50 uM phenethylisothiocyanate in presence of reductase and NADPH after 30 mins by LC-MS/MS method. To be noted: recombinant enzyme, 0.5 h. The method in brief:
(§1)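 CYP2E1 (1 µM) and reductase (1 µM) reconstituted with lipid (100 µg/ml) and preincubated with 2 mM GSH. PEITC (final 50 µM) and NADPH (final 1.2 mM) then added, 30 min at 30°C; controls ran without NADPH. Products were taken up by C18 solid-phase extraction and analysed by positive-ion ESI LC-MS/MS, one full scan plus two data-dependent scans.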

The target in series [3] is T1, Cytochrome P450 2E1. Description: Inhibition of human CYP2E1 expressed in Escherichia coli MV1304 assessed as reduction in 7-EFC O-de-ethylation activity at 10 uM after 10 mins in presence of reductase by spectrofluorometry. The method in brief: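 Reconstituted CYP2E1/reductase (1 µM each, 100 µg/ml DLPC, catalase, 50 mM K phosphate pH 7.4) incubated 10 min at 30°C with PIC at 0- to 100-fold molar excess; PIC in acetonitrile, 1% final. Aliquots diluted into secondary mix (0.1 mM 7-EFC, 0.2 mM NADPH, BSA) for 10 min; 7-HFC read at ex 410/em 510 nm. Three experiments in duplicate.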

Series [4] concerns the target T1, Cytochrome P450 2E1. Description: Drug metabolism assessed as human CYP2E1-mediated phenethylamine formation at 50 uM in presence of reductase and NADPH after 30 mins by LC-MS/MS method. The note with it: recombinant enzyme, 0.5 h. The method in brief:
as §1

In series [5] the target is T1, Cytochrome P450 2E1. Description: Drug metabolism assessed as human CYP2E1-mediated phenethylamine formation at 50 uM in presence of reductase and absence of NADPH after 30 mins by LC-MS/MS method. The note with it: recombinant enzyme, 0.5 h. The gist of the method: as §1
Series [6] deals with T1, Cytochrome P450 2E1. Description: Covalent binding to human CYP2E1 expressed in Escherichia coli MV1304 assessed as protein-adduct formation at 25 uM after 10 mins by ESI LC-MS/MS method. The gist of the method:
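CYP2E1 (1 µM) reconstituted with lipid only (100 µg/ml), no reductase, incubated 10 min at 30°C; control received methanol. Samples (50 µl) analysed by ESI LC-MS/MS on a C18 reverse-phase column equilibrated with 35% acetonitrile/0.1% TFA. Protein envelopes deconvoluted to give the intact protein mass. Mean of two injections.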

The target of series [7] is T1, Cytochrome P450 2E1. Description: Inhibition of human CYP2E1 expressed in Escherichia coli MV1304 assessed as reduction in 7-EFC O-de-ethylation activity by spectrofluorometry. The method in brief: (§2)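 Primary mix: 1 µM CYP2E1, 1 µM reductase, 100 µg/ml DLPC and catalase in 50 mM K phosphate pH 7.4, with PEITC 0–50 µM (methanol 1% final). Started with 1.2 mM NADPH at 30°C and sampled at 0–5 min. Aliquots assayed for 10 min with 0.1 mM 7-EFC and 0.2 mM NADPH; fluorescence read at ex 410/em 510 nm. Inactivation kinetics from a double-reciprocal plot. Six experiments in duplicate.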

Series [8] addresses T2, CYP2E1 (Homo sapiens, UniProt P05181). As to the kind of experiment: (§3) Inhibition of human CYP2E1 expressed in Escherichia coli MV1304 assessed as reduction in 7-EFC O-de-ethylation activity by spectrofluorometry based double reciprocal plot. The note with it: human, probe 7-EFC (O-de-ethylation). The method in brief: (§4)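 Reconstituted CYP2E1 (1 µM) with reductase (1 µM), 100 µg/ml DLPC and catalase, in 50 mM KPi pH 7.4. PEITC 0–50 µM was added (1% methanol final) and the reaction started with 1.2 mM NADPH at 30°C. Aliquots taken at 0–5 min were assayed for 10 min with 0.1 mM 7-EFC and 0.2 mM NADPH; 7-HFC fluorescence was read. Inactivation rates were analysed by double-reciprocal plot. Six experiments, each in duplicate.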

Series [9] has as its target T1, Cytochrome P450 2E1. The series is described as §3. The gist of the method:
as §4

Series [10] concerns the target T1, Cytochrome P450 2E1. Description: Inhibition of human CYP2E1 expressed in Escherichia coli MV1304 assessed as reduction in 7-EFC O-de-ethylation activity in absence of cytochrome b5 by spectrofluorometry. The gist of the method: as §2
For series [11], the target named is T1, Cytochrome P450 2E1. Description: Inhibition of human CYP2E1 expressed in Escherichia coli MV1304 assessed as partition ratio for enzyme inactivation. The gist of the method:
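Reconstituted CYP2E1 (1 µM) with reductase (1 µM), 100 µg/ml DLPC and catalase, in 50 mM KPi pH 7.4. Incubated with increasing PEITC plus 1.2 mM NADPH for 10 min at 30°C until inactivation was complete. Residual 7-EFC O-de-ethylation was read by fluorescence (ex 410/em 510 nm). Percent activity remaining was plotted against PEITC:P450 molar ratio. The turnover number (r+1) was taken from the intercept of the regression lines. Mean of three experiments.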

Series [12] deals with T2, CYP2E1. As to the kind of experiment: Inactivation of human CYP2E1 expressed in Escherichia coli MV1304 assessed as remaining enzyme activity at 25 uM after dialysis by 7-EFC O-de-ethylation activity detection based spectrofluorometry. The note with it: probe 7-EFC (O-de-ethylation), read-out: Activity. The gist of the method:
(§5)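 CYP2E1 and reductase (1 µM each) reconstituted with DLPC (100 µg/ml) plus catalase in 50 mM K phosphate pH 7.4. Incubated 10 min at 30°C with 25 µM PEITC ± 1.2 mM NADPH; control had neither. Then dialysed overnight at 4°C against phosphate buffer with 20% glycerol and 0.1 mM EDTA. Read-outs: P450 by reduced CO difference spectrum (ε450 91 mM⁻¹cm⁻¹), heme by HPLC, and 7-EFC O-de-ethylation after re-adding lipid (50 µg/ml) ± fresh reductase (1 µM). Two experiments in duplicate.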

Series [13] addresses T2, CYP2E1. Description: Inactivation of human CYP2E1 expressed in Escherichia coli MV1304 assessed as remaining enzyme activity at 25 uM after dialysis in presence of fresh reductase by 7-EFC O-de-ethylation activity detection based spectrofluorometry. To be noted: probe 7-EFC (O-de-ethylation), read-out: Activity. The method in brief: as §5
For series [14], the target named is T1, Cytochrome P450 2E1. As to the kind of experiment: Inactivation of human CYP2E1 expressed in Escherichia coli MV1304 assessed as remaining P450 level at 25 uM after dialysis by CO difference spectral method. The method in brief: as §5
For series [15], the target named is T1, Cytochrome P450 2E1. As to the kind of experiment: Inactivation of human CYP2E1 expressed in Escherichia coli MV1304 assessed as remaining heme level at 25 uM after dialysis by HPLC method. The gist of the method:
as §5

The target in series [16] is T2, CYP2E1. Description: Inactivation of human CYP2E1 expressed in Escherichia coli MV1304 assessed as remaining enzyme activity at 25 uM in presence of 1.2 mM NADPH after dialysis by 7-EFC O-de-ethylation activity detection based spectrofluorometry. The note with it: probe 7-EFC (O-de-ethylation), read-out: Activity. The method in brief: as §5
Series [17] concerns the target T2, CYP2E1. As to the kind of experiment: Inactivation of human CYP2E1 expressed in Escherichia coli MV1304 assessed as remaining enzyme activity at 25 uM in presence of 1.2 mM NADPH after dialysis in presence of fresh reductase by 7-EFC O-de-ethylation activity detection based spectrofluorometry. The note with it: probe 7-EFC (O-de-ethylation), read-out: Activity. The method in brief: as §5

Series [18] concerns the target T1, Cytochrome P450 2E1. Description: Inactivation of human CYP2E1 expressed in Escherichia coli MV1304 assessed as remaining P450 level at 25 uM in presence of 1.2 mM NADPH after dialysis by CO difference spectral method. The gist of the method: as §5
Series [19] deals with T1, Cytochrome P450 2E1. Description: Inactivation of human CYP2E1 expressed in Escherichia coli MV1304 assessed as remaining heme level at 25 uM in presence of 1.2 mM NADPH after dialysis by HPLC method. The method in brief: as §5
Series [20] concerns the target T1, Cytochrome P450 2E1. As to the kind of experiment: Inhibition of human CYP2E1 expressed in Escherichia coli MV1304 assessed as reduction in 7-EFC O-de-ethylation activity at 50 uM added 1 min before NADPH addition in presence of 1 mM GSH by spectrofluorometry. To be noted: TDE = time-dependent effect. The method in brief:
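Reconstituted CYP2E1/reductase (1 µM each, DLPC, catalase, pH 7.4 phosphate). Arms: 1.2 mM NADPH alone, with 50 µM PEITC, or with 50 µM PEITC plus 1 mM GSH. PEITC added 1 min before NADPH; incubation at 30°C. Residual 7-EFC O-de-ethylation measured at 0, 2, 4, 6 and 12 min by 7-HFC fluorescence.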

The term kinact denotes the maximal first-order rate at which the target is inactivated. Broadly, the pKi is the Ki on a negative log10 scale, so that one unit is a factor of ten.

pKi: −log10 of the molar value.

T1 sequence (P05181 whole entry): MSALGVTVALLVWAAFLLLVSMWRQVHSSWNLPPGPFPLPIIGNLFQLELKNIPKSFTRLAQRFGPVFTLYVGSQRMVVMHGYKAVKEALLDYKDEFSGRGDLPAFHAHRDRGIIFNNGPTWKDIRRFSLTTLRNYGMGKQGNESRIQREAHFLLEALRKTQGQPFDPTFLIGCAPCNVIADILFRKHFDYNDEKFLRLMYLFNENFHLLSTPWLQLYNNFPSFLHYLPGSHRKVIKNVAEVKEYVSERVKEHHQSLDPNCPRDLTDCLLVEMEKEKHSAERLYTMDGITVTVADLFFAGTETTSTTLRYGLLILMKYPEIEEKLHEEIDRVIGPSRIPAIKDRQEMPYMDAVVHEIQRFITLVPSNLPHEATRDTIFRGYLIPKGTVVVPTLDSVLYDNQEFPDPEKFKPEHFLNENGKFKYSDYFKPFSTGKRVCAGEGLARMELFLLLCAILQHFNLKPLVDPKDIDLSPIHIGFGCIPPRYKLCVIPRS
T2 sequence (P05181 whole entry): as above

With `N[C@@H](CCC(=O)N[C@@H](CSC(=O)NCCc1ccccc1)C(=O)NCC(=O)O)C(=O)O`, the Drug metabolism result in the series on Liver microsome and at Cytochrome P450 2E1 [1] was “metabolite_detected” each time.

For the molecule `N[C@@H](CCC(=O)N[C@@H](CSC(=S)NCCc1ccccc1)C(=O)NCC(=O)O)C(=O)O`, on Cytochrome P450 2E1 [2], the Retention_time is given as 16.7 min. Also, the Drug metabolism entry at Cytochrome P450 2E1 [1] is reported as “metabolite_detected”.

On to `O=C=NCCc1ccccc1` [PHENETHYL ISOCYANATE], for which the “inhibition (INH)” value at Cytochrome P450 2E1 [3] is reported as “Not Active”.

As to `NCCc1ccccc1` [PHENETHYLAMINE], at Cytochrome P450 2E1 [2], the Retention_time came out at 12.7 min.

For `S=C=NCCc1ccccc1` [PHENETHYLISOTHIOCYANATE], the values for the Drug metabolism entry at Cytochrome P450 2E1 [4] and on Cytochrome P450 2E1 [5] were “metabolite_detected” and “metabolite_not_detected”, respectively. The Activity result at Cytochrome P450 2E1 [6] is given as “Not Active”; at Cytochrome P450 2E1 [14], 93%; on Cytochrome P450 2E1 [15], 100%; at Cytochrome P450 2E1 [18], 42%; on Cytochrome P450 2E1 [19] it was 64%. Further, the “inhibition (INH)” value was “Dose-dependent effect and tde” on Cytochrome P450 2E1 [7]; “Active” at Cytochrome P450 2E1 [10]; “tde” at Cytochrome P450 2E1 [20]. The kinact on CYP2E1 [8] is 0.00383 s⁻¹. Moreover, at Cytochrome P450 2E1 [9], the pKi is 4.96. Besides, the Ratio at Cytochrome P450 2E1 [11] is on record as 12. Further, the activity at 25 µM was determined as 82% at CYP2E1 [12], 85% at CYP2E1 [13], 27% on CYP2E1 [16] and 26% at CYP2E1 [17].
